In the library only some 2.5% were active in any assay of this set; here they are far more common.
SIAE primary: human SIAE inhibition, primary screen | inhibition, % at 9.66 µM | Q9HAT2 | AID 1053197 | SIAE FP-Rh probe binding, fluorescence polarization | hit rate 0.69% among 370,000;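 active = inhibition above a cutoff: mean of compounds within the control limits plus 3 SD of those, cut at about 17% in these data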;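 also: 0% = plate median of compound wells and 100% = probe without SIAE protein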
HTRA1 inhibitor: inhibitors of human serine peptidase HTRA1; Q92743; hit rate 0.5% among 340,000; AID 504803; recombinant HTRA1, FP-rhodamine activity-based probe, fluorescence polarization; inhibition, % at 5.96 µM; in the data active = inhibition above about 36%;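 also: 0% = enzyme with DMSO and 100% = wells lacking enzyme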
TCR-CD3 inh: inhibitors of human TCR-CD3 interaction; hit rate 0.37% among 360,000; AID 651800; TAMRA-labeled TCR probe fluorescence, biochemical; inhibition, % at 9.4 µM; in the data active = inhibition above about 19%;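 also: recombinant mutant TCR 2C K166C tagged with TAMRA read by polarization; 0% = receptor in buffer alone and 100% = receptor with positive control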
mABHD4 FP: ABHD4 (mouse) inhibition, primary FP screen; hit rate 0.54% among 370,000; inhibition, % at 8.92 µM; purified mABHD4, FP-Rh probe fluorescence polarization; Q8VD66;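 active = inhibition exceeding the mean over every tested compound plus 3 SD, cut at about 30% in these data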;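 also: 0% = plate median of compound wells and 100% = S159A mutant with DMSO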
Target sequence (Q8VD66 whole entry, looked up): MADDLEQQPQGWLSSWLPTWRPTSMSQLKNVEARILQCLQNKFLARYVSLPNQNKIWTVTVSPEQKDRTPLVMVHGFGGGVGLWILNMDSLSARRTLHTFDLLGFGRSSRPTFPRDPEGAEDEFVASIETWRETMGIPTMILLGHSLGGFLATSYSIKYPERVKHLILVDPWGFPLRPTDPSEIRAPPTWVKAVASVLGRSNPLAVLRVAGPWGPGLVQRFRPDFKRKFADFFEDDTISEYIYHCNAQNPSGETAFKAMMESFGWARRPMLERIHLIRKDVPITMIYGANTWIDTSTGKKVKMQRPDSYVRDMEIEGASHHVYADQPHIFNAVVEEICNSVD
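Assay system: mouse ABHD4 enzyme, wild type / Also added: fluorescent activity-based probe FP-Rh / Doses: single nominal dose of 8.92 µM, 0.89% DMSO final / Timing: 45 min compound pre-incubation plus 60 min probe step, 25 °C / Signal: FP readout, ex 525 nm / em 598 nm / Control set: S159A mutant/DMSO as 100%, compound-well median as 0%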
PRMT1 FP inh: PRMT1 (human) inhibition, primary screen. recombinant PRMT1, activity-based probe fluorescence polarization. Q99873. AID 652257. inhibition, % at 2.79 µM. hit rate 1.3% among 370,000;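 active = inhibition above about 21% made by adding two undisclosed values, limit read from the data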
Target sequence (Q99873 whole entry, looked up): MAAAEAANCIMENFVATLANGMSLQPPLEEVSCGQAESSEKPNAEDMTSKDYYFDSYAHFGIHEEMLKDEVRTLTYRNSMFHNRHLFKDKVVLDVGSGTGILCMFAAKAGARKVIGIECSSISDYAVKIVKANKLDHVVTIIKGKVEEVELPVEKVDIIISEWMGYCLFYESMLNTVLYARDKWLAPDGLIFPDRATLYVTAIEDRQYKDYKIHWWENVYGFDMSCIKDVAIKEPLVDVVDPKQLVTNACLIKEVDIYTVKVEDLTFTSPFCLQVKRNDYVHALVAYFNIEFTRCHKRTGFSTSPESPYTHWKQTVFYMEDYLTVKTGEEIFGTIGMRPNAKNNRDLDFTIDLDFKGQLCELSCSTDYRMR
Starred values were filed as active, the others as inactive; . = not tested or not shown.

SMILES | SIAE primary | HTRA1 inhibitor | TCR-CD3 inh | mABHD4 FP | PRMT1 FP inh
Cn1ncc2c(c(SCc3ccc(Cl)cc3Cl)nn2C)c1=O | -4.8 | 9.6 | -0.7 | -6.9 | 22.0*
CCOC(=O)CNC(=O)c1ccc(C)cc1 | -3.0 | 1.8 | -4.5 | 4.0 | -0.3
CN(Cc1cn(Cc2ccccc2)nn1)S(=O)(=O)c1ccccc1Br | 4.0 | . | . | -0.3 | -4.3
COc1ccccc1CCn1cnc(-c2cccc(Cl)c2)c1CC(C)C | 0.6 | . | 0.4 | -2.1 | 6.4
O=C1CC(N2CCC(c3nc4ccccc4s3)CC2)C(=O)N1Cc1ccccc1 (stereo unspecified) | 1.2 | 3.5 | 3.2 | 1.1 | 23.7*
CC1(C)CC2CC(C)(CN2S(=O)(=O)c2ccc(C(=O)Nc3cc(S(=O)(=O)N4CCOCC4)ccc3Cl)cc2)C1 (stereo unspecified) | -9.6 | -27.9 | 4.6 | 6.7 | -1.9
CCOC(=O)[C@]12CCCCC/C=C\1N(Cc1ccc(OC)cc1)C(=O)[C@H]2CC(=O)NCCC(C)C | 1.9 | . | . | -2.6 | -4.3
COc1ccc(S(=O)(=O)N2CCN(c3cnccn3)CC2)cc1OC | 0.9 | 0.7 | -1.3 | -3.8 | 21.4*
COc1ccc(NC(=O)Nc2ccc3c(c2)C(=O)N([C@H](C)CO)C[C@H](C)[C@@H](CN(C)Cc2ccc(Cl)c(Cl)c2)OCCCC[C@@H](C)O3)cc1 | 21.2* | -22.4 | -9.3 | 11.6 | 0.7
S=c1nc(-c2ccc(Cl)cc2)[nH][nH]1 | 13.8 | 7.5 | -0.4 | 4.9 | 14.3
O=C(CCN1CCOCC1)c1ccc2c(c1)OCCO2 | -0.2 | 1.2 | -1.2 | -13.3 | 23.8*
CCn1c(SCC(=O)N/N=C/c2cccc(Oc3ccccc3)c2)nnc1-c1ccccc1 | 1.7 | . | . | -9.1 | 3.2
COc1cccc(-c2nnc(SCC(=O)Nc3ccc(Oc4ccccc4)cc3)n2Cc2ccco2)c1 | -12.3 | . | . | -41.4 | 11.0
O=c1[nH]c2cc3c(cc2cc1CN(Cc1nnnn1CC1CCCO1)C1CCCCC1)OCO3 (stereo unspecified) | -7.8 | -4.2 | -2.0 | 1.8 | 23.2*
CCC(C)(C)c1ccc(OCCCC[n+]2cccc(C)c2C)c(C(C)(C)CC)c1 | -0.3 | 30.4 | -5.1 | 24.5 | -0.7
O=C(CSc1nc2ccccc2c(=O)[nH]1)Nc1ccc(S(=O)(=O)N2CCCC2)cc1 | -12.0 | -16.6 | 4.0 | -19.5 | 22.6*
O=C(O)c1ccc(-n2cccc2/C=C2/NC(=O)N(c3ccccc3)C2=O)cc1 | 1.7 | 0.9 | 23.7* | 4.0 | 13.1
CN1CCc2c(sc3c2C(=O)NC(c2ccccc2)N3)C1 (stereo unspecified) | -14.4 | 8.8 | -9.1 | 4.7 | 9.4
COc1ccc(-c2noc(C3CCCN(C(=O)Nc4ccc5c(c4)OCO5)C3)n2)cc1 (stereo unspecified) | 1.9 | . | . | 0.8 | -0.7
O=C1CCN2C=Nc3cccc4ccc1c2c34 | 3.6 | 5.3 | 0.6 | 12.8 | 124.0*
Cc1cccc(Nc2n[nH]c(=S)s2)c1C | 8.6 | -3.3 | 4.5 | 0.1 | 24.4*
C[C@H](CO)N1C[C@H](C)[C@@H](CN(C)C(=O)Nc2ccc(C(F)(F)F)cc2)Oc2c(NC(=O)Nc3ccc(C(F)(F)F)cc3)cccc2C1=O | -151.9 | -110.6 | 19.8* | -83.4 | 4.5
O=C(Nc1ccc(F)cc1)N[C@@H]1C[C@@H]2O[C@H](CO)CC[C@@H]2O[C@@H]1CCc1ccc(C2=CCCC2)cc1 | -8.1 | . | . | -13.4 | 1.9
COC(=O)[C@]12C[C@H](CC(=O)N3CCCCC3)C(=O)N(CCc3ccc(OC)c(OC)c3)C1=C[C@H](C(C)C)O[C@@H]2C1CC1 | 5.4 | . | . | 6.1 | -4.9
CC(C)c1ccc(N=c2c([N+](=O)[O-])nn(-c3ccc4c(c3)OCCO4)n2O)cc1 | 3.3 | 9.6 | -1.6 | 12.9 | -0.8
SMILES | SIAE primary | HTRA1 inhibitor | TCR-CD3 inh | mABHD4 FP | PRMT1 FP inh
CCN(CC)c1ccc(/C=N/NC(=O)OC)c(O)c1 | 7.5 | 4.9 | -1.3 | 8.0 | 0.6
Cn1cnc([N+](=O)[O-])c1Oc1cccc2ccccc12 | -2.4 | 8.9 | 0.2 | 5.7 | 4.6
COc1ccc(NC(=S)NNC(=S)Nc2cccc(C(F)(F)F)c2)cc1 | 31.1* | 28.0 | -4.7 | 12.2 | -0.7
CC(C(=O)N(C)C1CCS(=O)(=O)C1)N1C(=O)/C(=C/c2ccco2)SC1=S (stereo unspecified) | 3.8 | 3.1 | 1.0 | 12.6 | 23.7*
CCOc1ccc(-c2nc(C#N)c(NCc3ccc4c(c3)OCO4)o2)cc1 | 17.8* | 3.6 | 4.3 | -0.2 | -1.5
CCn1c(=S)[nH]c2scc(-c3cccs3)c2c1=O | 4.9 | 5.6 | -0.4 | -13.5 | 23.2*
COc1ccc(CCNC(=O)CSc2nnc(CNc3ccc(Cl)cc3)o2)cc1OC | -5.1 | -1.6 | 7.5 | -0.4 | -0.2
C[C@H]1CCC/C=C/[C@@H]2C[C@H](O)C[C@H]2[C@H](O)[C@H](S(=O)c2ccc(O)cc2)CC(=O)O1 (stereo partly specified) | 6.7 | -1.4 | -7.8 | -13.7 | 73.0*
CC(=O)NC1C(=O)N(CCN2CCOCC2)c2ccc(C)cc21 (stereo unspecified) | . | 1.3 | . | . | .
Oc1ccc(/C=N\Nc2cc(N3CCOCC3)nc(N3CCOCC3)n2)c(O)c1 | 23.0* | 5.8 | -6.6 | 12.8 | 3.2
CCn1c(-c2ccc(C)cc2)n[nH]c1=S | 4.8 | -2.2 | 5.7 | -1.6 | -0.6
O=S1(=O)c2ccc(N3CC[C@H](O)C3)cc2O[C@H]2CCN1C2 | 1.5 | . | . | 8.0 | 2.8
Cc1[nH]c2ccccc2c1C(C#N)(C#N)C1C(=O)c2ccccc2C1=O | 8.4 | 27.2 | -1.1 | 39.0* | 1.3
C/C=C/C=C/C(=O)N1CC2(CC(c3cccc(NC(=O)CCCCC)c3)=NO2)C[C@H]1C(N)=O (stereo partly specified) | -5.9 | -4.4 | 4.2 | -5.6 | 21.2*
O=C(CSc1cccc[n+]1[O-])Nc1cc2c(cc1Cl)C(=O)c1ccccc1C2=O | -2.0 | 4.0 | -9.0 | 6.6 | 23.3*
O=C(Nc1ccc(OCc2ccccc2)cc1)Nc1cccnc1 | 3.2 | 5.7 | 6.3 | 2.9 | -1.5
Cc1ccc(P(=O)(CSC(=N)N)c2ccc(C)cc2)cc1 | 0.6 | -5.4 | 7.3 | 0.3 | 69.7*
Cc1cc(/C=C2\SC(=O)N(C)C2=O)c(C)n1-c1ccc(O)cc1 | -1.6 | -1.6 | 2.2 | 14.6 | 1.7
C/C(C=NNC(=O)CSc1nc2ccccc2n1Cc1ccccc1Cl)=C\c1ccccc1 | -10.1 | . | . | -7.4 | -6.6
CCCSc1nc2sc3c(c2c(=O)[nH]1)CCN(Cc1ccccc1)C3 | . | -15.3 | . | . | .
Cc1cc(Nc2ccc(Cl)cc2)nc(NCc2ccccc2)n1 | 23.5* | -17.0 | -0.9 | 17.1 | 0.9
CN1C(=O)c2cc(NS(C)(=O)=O)ccc2OC[C@H]2O[C@@H](CC(=O)NCc3ccc(-c4ccccc4)cc3)CC[C@@H]21 | 5.9 | . | . | 12.1 | 4.3
CCOC(=O)c1c(-c2ccc(C)o2)csc1NC(=O)CN(C)CC(=O)Nc1ccc(C)cc1 | 2.7 | -28.2 | 2.1 | 1.0 | 21.7*
CSc1nsc(/C=C/Nc2ccc(F)cc2)c1C#N | 1.1 | -13.2 | -6.8 | 2.0 | 0.6
COCCCNc1nc2c(c(=O)[nH]c(=O)n2C)n1CC(O)COc1ccccc1C (stereo unspecified) | 18.6* | 1.9 | 7.2 | 6.7 | 0.5
O=C(CSc1nnc(-c2ccccc2)n1-c1ccccc1)NN=Cc1ccc(-c2ccccc2)cc1 | -8.1 | . | . | 2.2 | -0.3

Screens as filed in PubChem.
